{"source": "ChEMBL document CHEMBL5360562", "about": "(Eur J Med Chem, 2023)", "key": {"Acinetobacter baumannii [1]": {"test_system": "Acinetobacter baumannii", "test": "Potentiation of Clarithromycin antibacterial activity against Acinetobacter baumannii AB5674 assessed as clarithromycin MIC at 10 uM incubated for 16 hrs by broth microdilution method", "assay_type": "functional"}, "Acinetobacter baumannii [2]": {"test_system": "Acinetobacter baumannii", "test": "Potentiation of Clarithromycin antibacterial activity against Acinetobacter baumannii AB5711 assessed as clarithromycin MIC at 10 uM incubated for 16 hrs by broth microdilution method", "assay_type": "functional"}, "Acinetobacter baumannii [3]": {"test_system": "Acinetobacter baumannii", "test": "Potentiation of Azithromycin antibacterial activity against Acinetobacter baumannii AB5075 assessed as azithromycin MIC at 10 uM incubated for 16 hrs by broth microdilution method", "assay_type": "functional"}, "Acinetobacter baumannii [4]": {"test_system": "Acinetobacter baumannii", "test": "Potentiation of Clarithromycin antibacterial activity against Acinetobacter baumannii AB3560 assessed as clarithromycin MIC at 10 uM incubated for 16 hrs by broth microdilution method", "assay_type": "functional"}, "Acinetobacter baumannii [5]": {"test_system": "Acinetobacter baumannii", "test": "Potentiation of Azithromycin antibacterial activity against Acinetobacter baumannii AB5075 assessed as azithromycin MIC at 30 uM incubated for 16 hrs by broth microdilution method", "assay_type": "functional"}, "[6]": {"test": "Stability of compound in human plasma assessed as parent compound remaining measured at 4 hrs", "assay_type": "ADME, cell-free", "in_short": "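Compound at 20 μM final in human plasma (from 10 mM DMSO stock), 37 °C; aliquots at 0, 30, 60, 120, 240 min quenched in internal standard in 1:1 ACN/MeOH, centrifuged, supernatant analysed by UPLC-MRM. Peak-area ratio to internal standard expressed as % parent remaining relative to 0 min; half-life calculated.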"}, "[7]": {"test": "Metabolic stability in human liver microsomes assessed as parent compound remaining in presence of NADPH measured at 1 hr by UV-UPLC analysis", "assay_type": "ADME, Microsome"}, "Acinetobacter baumannii [8]": {"test_system": "Acinetobacter baumannii", "test": "Potentiation of Azithromycin antibacterial activity against Acinetobacter baumannii AB5075 assessed as azithromycin MIC at 20 uM incubated for 16 hrs by broth microdilution method", "assay_type": "functional"}, "Acinetobacter baumannii [9]": {"test_system": "Acinetobacter baumannii", "test": "Antibacterial activity against Acinetobacter baumannii AB5075 assessed as reduction in bacterial growth incubated for 16 hrs by broth microdilution method", "assay_type": "functional"}, "Acinetobacter baumannii [10]": {"test_system": "Acinetobacter baumannii", "test": "Potentiation of rifampicin antibacterial activity against Acinetobacter baumannii AB5075 assessed as rifampicin MIC at 30 uM incubated for 16 hrs by broth microdilution method", "assay_type": "functional"}, "Klebsiella pneumoniae [11]": {"test_system": "Klebsiella pneumoniae", "test": "Antibacterial activity against Klebsiella pneumoniae ATCC BAA-2146 assessed as inhibition of bacterial growth incubated for 16 hrs by broth microdilution method", "assay_type": "functional", "in_short": "(§1)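 Standalone MIC by broth microdilution. 6 h day cultures in cation-adjusted Mueller-Hinton broth (CAMHB) diluted to 5×10^5 CFU/mL. Compound added from 10 mM DMSO stock to 200 μM (highest concentration), then twofold serial dilution. Incubated stationary at 37 °C for 16 h.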"}, "Acinetobacter baumannii [12]": {"test_system": "Acinetobacter baumannii", "test": "Potentiation of rifampicin antibacterial activity against Acinetobacter baumannii AB5075 assessed as rifampicin MIC at 10 uM incubated for 16 hrs by broth microdilution method", "assay_type": "functional"}, "Escherichia coli [13]": {"test_system": "Escherichia coli", "test": "Antibacterial activity against Escherichia coli ATCC 25922 assessed as inhibition of bacterial growth incubated for 16 hrs by broth microdilution method", "assay_type": "functional", "in_short": "as §1"}, "Acinetobacter baumannii [14]": {"test_system": "Acinetobacter baumannii", "test": "Potentiation of rifampicin antibacterial activity against Acinetobacter baumannii AB5075 assessed as rifampicin MIC at 20 uM incubated for 16 hrs by broth microdilution method", "assay_type": "functional"}, "Acinetobacter baumannii [15]": {"test_system": "Acinetobacter baumannii", "test": "Potentiation of rifampicin antibacterial activity against Acinetobacter baumannii AB5075 assessed as rifampicin MIC at 7.5 uM incubated for 16 hrs by broth microdilution method", "assay_type": "functional", "in_short": "(§2)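 A. baumannii AB5075 6 h day cultures in CAMHB subcultured to 5×10^5 CFU/mL; adjuvant added from 10 mM DMSO stock at fixed concentration, then rifampicin (DMSO) twofold serially diluted in adjuvant-containing broth. Antibiotic-alone and adjuvant-alone control lanes.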"}, "Acinetobacter baumannii [16]": {"test_system": "Acinetobacter baumannii", "test": "Potentiation of Clarithromycin antibacterial activity against Acinetobacter baumannii AB5075 assessed as clarithromycin MIC at 5 uM incubated for 16 hrs by broth microdilution method", "assay_type": "functional"}, "Acinetobacter baumannii [17]": {"test_system": "Acinetobacter baumannii", "test": "Potentiation of Clarithromycin antibacterial activity against Acinetobacter baumannii AB5075 assessed as clarithromycin MIC at 1.5 uM incubated for 16 hrs by broth microdilution method", "assay_type": "functional", "in_short": "(§3)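 Checkerboard-style potentiation by broth microdilution. 6 h day cultures in CAMHB diluted to 5×10^5 CFU/mL. Adjuvant added from 10 mM DMSO stock at fixed concentration throughout. […] Controls: antibiotic alone, adjuvant alone, media only. Incubated stationary at 37 °C for 16 h. MIC is lowest concentration with no visible growth; fold reduction taken against the antibiotic-alone lane.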"}, "Acinetobacter baumannii [18]": {"test_system": "Acinetobacter baumannii", "test": "Potentiation of Azithromycin antibacterial activity against Acinetobacter baumannii AB5075 assessed as azithromycin MIC at 5 uM incubated for 16 hrs by broth microdilution method", "assay_type": "functional"}, "Acinetobacter baumannii [19]": {"test_system": "Acinetobacter baumannii", "test": "Potentiation of erythromycin antibacterial activity against Acinetobacter baumannii AB5075 assessed as erythromycin MIC at 5 uM incubated for 16 hrs by broth microdilution method", "assay_type": "functional"}, "Acinetobacter baumannii [20]": {"test_system": "Acinetobacter baumannii", "test": "Potentiation of Clarithromycin antibacterial activity against Acinetobacter baumannii AB5075 assessed as clarithromycin MIC at 2.5 uM incubated for 16 hrs by broth microdilution method", "assay_type": "functional"}, "Acinetobacter baumannii [21]": {"test_system": "Acinetobacter baumannii", "test": "Potentiation of erythromycin antibacterial activity against Acinetobacter baumannii AB5075 assessed as erythromycin MIC at 10 uM incubated for 16 hrs by broth microdilution method", "assay_type": "functional"}, "Klebsiella pneumoniae [22]": {"test_system": "Klebsiella pneumoniae", "test": "Potentiation of Clarithromycin antibacterial activity against Klebsiella pneumoniae ATCC BAA-2146 assessed as clarithromycin MIC at 10 uM incubated for 16 hrs by broth microdilution method", "assay_type": "functional"}, "Pseudomonas aeruginosa [23]": {"test_system": "Pseudomonas aeruginosa", "test": "Potentiation of Clarithromycin antibacterial activity against Pseudomonas aeruginosa PAO1 assessed as clarithromycin MIC at 30 uM incubated for 16 hrs by broth microdilution method", "assay_type": "functional"}, "Pseudomonas aeruginosa [24]": {"test_system": "Pseudomonas aeruginosa", "test": "Potentiation of Clarithromycin antibacterial activity against Pseudomonas aeruginosa PAO1 assessed as clarithromycin MIC at 20 uM incubated for 16 hrs by broth microdilution method", "assay_type": "functional", "in_short": "as §3"}, "Escherichia coli [25]": {"test_system": "Escherichia coli", "test": "Potentiation of Clarithromycin antibacterial activity against Escherichia coli ATCC 25922 assessed as clarithromycin MIC at 3 uM incubated for 16 hrs by broth microdilution method", "assay_type": "functional"}, "Klebsiella pneumoniae [26]": {"test_system": "Klebsiella pneumoniae", "test": "Potentiation of Clarithromycin antibacterial activity against Klebsiella pneumoniae ATCC BAA-2146 assessed as clarithromycin MIC at 7.5 uM incubated for 16 hrs by broth microdilution method", "assay_type": "functional"}, "Acinetobacter baumannii [27]": {"test_system": "Acinetobacter baumannii", "test": "Potentiation of rifampicin antibacterial activity against Acinetobacter baumannii AB5075 assessed as rifampicin MIC at 5 uM incubated for 16 hrs by broth microdilution method", "assay_type": "functional", "in_short": "as §2"}, "Acinetobacter baumannii [28]": {"test_system": "Acinetobacter baumannii", "test": "Potentiation of erythromycin antibacterial activity against Acinetobacter baumannii AB5075 assessed as erythromycin MIC at 2.5 uM incubated for 16 hrs by broth microdilution method", "assay_type": "functional"}, "Acinetobacter baumannii [29]": {"test_system": "Acinetobacter baumannii", "test": "Potentiation of erythromycin antibacterial activity against Acinetobacter baumannii AB5075 assessed as erythromycin MIC at 20 uM incubated for 16 hrs by broth microdilution method", "assay_type": "functional"}, "Acinetobacter baumannii [30]": {"test_system": "Acinetobacter baumannii", "test": "Potentiation of Clarithromycin antibacterial activity against Acinetobacter baumannii AB5075 assessed as fold reduction in clarithromycin MIC at 10 uM incubated for 16 hrs by broth microdilution method", "assay_type": "functional", "in_short": "as §3"}, "Acinetobacter baumannii [31]": {"test_system": "Acinetobacter baumannii", "test": "Potentiation of Clarithromycin antibacterial activity against Acinetobacter baumannii AB5075 assessed as fold reduction in clarithromycin MIC at 7.5 uM incubated for 16 hrs by broth microdilution method", "assay_type": "functional", "in_short": "as §3"}, "Escherichia coli [32]": {"test_system": "Escherichia coli", "test": "Potentiation of Clarithromycin antibacterial activity against Escherichia coli ATCC 25922 assessed as clarithromycin MIC at 2.5 uM incubated for 16 hrs by broth microdilution method", "assay_type": "functional", "in_short": "as §3"}}, "data": [{"smiles": "Cl.Cl.Nc1nc(-c2ccc(NC(=O)Nc3cccc(-c4c[nH]c(N)n4)c3F)cc2F)c[nH]1", "values": [{"measurement": "MIC", "setting": "Acinetobacter baumannii [1]", "result": "≤ 0.062", "unit": "µg/mL"}, {"measurement": "MIC", "setting": "Acinetobacter baumannii [2]", "result": "≤ 0.062", "unit": "µg/mL"}, {"measurement": "MIC", "setting": "Acinetobacter baumannii [3]", "result": 0.125, "unit": "µg/mL"}, {"measurement": "MIC", "setting": "Acinetobacter baumannii [4]", "result": "≤ 0.062", "unit": "µg/mL"}, {"measurement": "MIC", "setting": "Acinetobacter baumannii [5]", "result": "≤ 0.062", "unit": "µg/mL"}, {"measurement": "Stability", "setting": "[6]", "result": 76, "unit": "%"}, {"measurement": "Stability", "setting": "[7]", "result": 87, "unit": "%"}, {"measurement": "MIC", "setting": "Acinetobacter baumannii [8]", "result": "≤ 0.062", "unit": "µg/mL"}, {"measurement": "MIC", "setting": "Acinetobacter baumannii [9]", "result": "> 200", "unit": "µM"}, {"measurement": "MIC", "setting": "Acinetobacter baumannii [10]", "result": 0.001, "unit": "µg/mL"}, {"measurement": "MIC", "setting": "Klebsiella pneumoniae [11]", "result": "> 200", "unit": "µM"}, {"measurement": "MIC", "setting": "Acinetobacter baumannii [12]", "result": 0.007, "unit": "µg/mL"}, {"measurement": "MIC", "setting": "Escherichia coli [13]", "result": 12.5, "unit": "µM"}, {"measurement": "MIC", "setting": "Acinetobacter baumannii [14]", "result": 0.001, "unit": "µg/mL"}, {"measurement": "MIC", "setting": "Acinetobacter baumannii [15]", "result": 0.015, "unit": "µg/mL"}, {"measurement": "MIC", "setting": "Acinetobacter baumannii [16]", "result": "≤ 0.062", "unit": "µg/mL"}, {"measurement": "MIC", "setting": "Acinetobacter baumannii [17]", "result": 2, "unit": "µg/mL"}, {"measurement": "MIC", "setting": "Acinetobacter baumannii [18]", "result": 1, "unit": "µg/mL"}, {"measurement": "MIC", "setting": "Acinetobacter baumannii [19]", "result": 0.5, "unit": "µg/mL"}, {"measurement": "MIC", "setting": "Acinetobacter baumannii [20]", "result": 0.125, "unit": "µg/mL"}, {"measurement": "MIC", "setting": "Acinetobacter baumannii [21]", "result": "≤ 0.062", "unit": "µg/mL"}, {"measurement": "MIC", "setting": "Klebsiella pneumoniae [22]", "result": 2, "unit": "µg/mL"}, {"measurement": "MIC", "setting": "Pseudomonas aeruginosa [23]", "result": 0.5, "unit": "µg/mL"}, {"measurement": "MIC", "setting": "Pseudomonas aeruginosa [24]", "result": 16, "unit": "µg/mL"}, {"measurement": "MIC", "setting": "Escherichia coli [25]", "result": 4, "unit": "µg/mL"}, {"measurement": "MIC", "setting": "Klebsiella pneumoniae [26]", "result": 16, "unit": "µg/mL"}, {"measurement": "MIC", "setting": "Acinetobacter baumannii [27]", "result": 0.125, "unit": "µg/mL"}, {"measurement": "MIC", "setting": "Acinetobacter baumannii [28]", "result": 32, "unit": "µg/mL"}, {"measurement": "MIC", "setting": "Acinetobacter baumannii [29]", "result": "≤ 0.062", "unit": "µg/mL"}, {"measurement": "fold change (FC)", "setting": "Acinetobacter baumannii [30]", "result": ">=512"}, {"measurement": "fold change (FC)", "setting": "Acinetobacter baumannii [31]", "result": ">=512"}, {"measurement": "MIC", "setting": "Escherichia coli [32]", "result": 32, "unit": "µg/mL"}]}]}
